Columns and labels:
[1] = Estimation of membrane permeability by migration behavior in micellar media; type: ADME
In short: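 Capillary electrophoresis in MEKC mode on untreated fused-silica capillaries (50 µm i.d., 26.5 cm effective length), 300 V/cm, capillary at 37.0 ± 0.1 °C for log k′. Micellar electrolyte: 100 mM sodium cholate in sodium phosphate buffer pH 7.4, I = 0.05. Rinses with 0.1 M NaOH, water, then electrolyte before each run. Hydrodynamic injection at 20 mbar for 5 s. Read-out: log k′.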

[2] = biological target: Prothrombin (Homo sapiens, UniProt P00734); assay: Inhibitory activity against thrombin
[3] = Estimation of membrane permeability; type: ADME
[4] = biological target: T1, Serine protease 1 (Bos taurus, UniProt P00760); assay: Inhibitory activity against bovine Trypsin
T1 sequence (P00760 whole entry): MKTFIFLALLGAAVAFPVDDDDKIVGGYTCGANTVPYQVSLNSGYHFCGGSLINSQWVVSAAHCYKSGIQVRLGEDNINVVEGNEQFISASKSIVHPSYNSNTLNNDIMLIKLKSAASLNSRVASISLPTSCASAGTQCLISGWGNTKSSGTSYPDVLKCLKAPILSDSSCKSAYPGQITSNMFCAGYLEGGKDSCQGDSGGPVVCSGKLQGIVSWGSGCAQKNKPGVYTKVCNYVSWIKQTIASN
In short: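 Bovine trypsin at 0.25 mg/L final in 0.05 mol/L Tris-HCl pH 8.2 (20 °C) with 20 mM CaCl₂. Inhibitor at seven assay levels of […], preincubated 5 min with enzyme at 37 °C. S-2222 chromogenic substrate at assay levels of 15, 25 and 50 µM. A405 read every 10 s for 110 s. Ki obtained by linear regression.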

## Cc1cc(OCCc2ccc(CN)c(O)c2)cc(OS(=O)(=O)c2cc(Cl)ccc2Cl)c1
[1]
  CE logK': 0.98
[2]
  IC50: 0.933 µM
[3]
  pKa: 8.6

## COc1ccc(C)cc1S(=O)(=O)Oc1cccc(OCCc2ccc(C(=N)N)c(O)c2)c1
[1]
  CE logK': 1.08
[2]
  IC50: 0.575 µM
[3]
  pKa: 6.2
[4]
  Ki: 28.2 µM

## NCc1ccc(CCOc2cccc(OS(=O)(=O)c3ccccc3)c2)cc1O
[1]
  CE logK': 0.85
[2]
  IC50: 10.7 µM
[3]
  pKa: 8.3

## CCc1cc(OCCc2ccccc2)cc(OS(=O)(=O)c2cc(Cl)ccc2Cl)c1
[1]
  CE logK': 1.85

## CCc1cc(OCCc2ccc(CN)cc2)cc(OS(=O)(=O)c2cc(C)ccc2OC)c1
[1]
  CE logK': 0.87
[3]
  pKa: 9.3
[4]
  Ki: 6.17 µM

## COc1c(Cl)cc(Cl)cc1S(=O)(=O)Oc1cccc(OCCc2ccc(C(=N)N)cc2)c1
[1]
  CE logK': 0.96
[2]
  IC50: 0.0562 µM
[3]
  pKa: 10.5
[4]
  Ki: 0.263 µM

## Cc1cccc(S(=O)(=O)Oc2cccc(OCCc3ccc(CN)cc3)c2)c1
[1]
  CE logK': 0.89
[2]
  IC50: 58.9 µM
[3]
  pKa: 9.4

## CCc1cc(OCCc2ccc(C(=N)N)cc2)cc(OS(=O)(=O)c2ccccc2)c1
[1]
  CE logK': 0.88
[2]
  IC50: 0.0251 µM
[3]
  pKa: 10.9

## CCc1cc(OCCc2ccc(C(=N)N)c(O)c2)cc(OS(=O)(=O)c2cc(Cl)cc(Cl)c2OC)c1
[1]
  CE logK': 1.27
[3]
  pKa: 6.3

## CCc1cc(OCCc2cccc(O)c2)cc(OS(=O)(=O)c2cc(C)ccc2OC)c1
[1]
  CE logK': 1.3

## Cc1cc(OCCc2ccc(C(=N)N)c(O)c2)cc(OS(=O)(=O)c2cccc(C)c2)c1
[1]
  CE logK': 1.16
[2]
  IC50: 0.135 µM
[3]
  pKa: 6.3
[4]
  Ki: 32.4 µM

## O=S(=O)(Oc1cccc(OCCc2cccc(O)c2)c1)c1cccc(Cl)c1Cl
[1]
  CE logK': 1.41

## COc1c(Cl)cc(Cl)cc1S(=O)(=O)Oc1cc(C)cc(OCCc2cccc(O)c2)c1
[1]
  CE logK': 1.57

## Cc1cc(OCCc2ccccc2)cc(OS(=O)(=O)c2ccccc2)c1
[1]
  CE logK': 1.51

## CCc1cc(OCCc2ccc(CN)c(O)c2)cc(OS(=O)(=O)c2cccc(Cl)c2Cl)c1
[1]
  CE logK': 1.08
[2]
  IC50: 11.2 µM
[3]
  pKa: 8.3

## CCc1cc(OCCc2cccc(O)c2)cc(OS(=O)(=O)c2ccccc2)c1
[1]
  CE logK': 1.42

## Cc1cc(OCCc2ccc(CN)cc2)cc(OS(=O)(=O)c2cccc(Cl)c2Cl)c1
[1]
  CE logK': 0.97
[2]
  IC50: 1.23 µM
[3]
  pKa: 9

## COc1ccc(C)cc1S(=O)(=O)Oc1cccc(OCCc2ccccc2)c1
[1]
  CE logK': 1.4

From ChEMBL document CHEMBL1134416, “Statistical molecular design, parallel synthesis, and biological evaluation of a library of thrombin inhibitors” (J Med Chem, 2001)
